Test results: ChEMBL document CHEMBL1759937, “Pyridinesulfonylureas and pyridinesulfonamides as selective bombesin receptor subtype-3 (BRS-3) agonists” (Bioorg Med Chem Lett, 2011)

Tests used:
[1] = target: T1, Bombesin receptor subtype-3 (Homo sapiens, UniProt P32247); test: Binding affinity to human BRS3
T1 sequence (P32247 whole entry): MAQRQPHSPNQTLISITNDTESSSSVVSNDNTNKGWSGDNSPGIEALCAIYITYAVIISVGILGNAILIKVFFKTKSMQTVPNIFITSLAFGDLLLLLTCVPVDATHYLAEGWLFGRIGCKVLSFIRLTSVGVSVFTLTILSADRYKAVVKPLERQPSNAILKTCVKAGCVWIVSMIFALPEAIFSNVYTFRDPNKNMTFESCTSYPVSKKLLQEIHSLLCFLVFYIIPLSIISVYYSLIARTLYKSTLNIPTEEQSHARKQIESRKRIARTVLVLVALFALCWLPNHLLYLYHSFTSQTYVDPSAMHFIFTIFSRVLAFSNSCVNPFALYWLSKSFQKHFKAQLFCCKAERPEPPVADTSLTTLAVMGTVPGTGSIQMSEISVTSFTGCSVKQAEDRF

[2] = target: T2, Bombesin receptor subtype-3 (Mus musculus, UniProt O54798); test: Agonist activity at mouse BRS3 by functional assay
T2 sequence (O54798 whole entry): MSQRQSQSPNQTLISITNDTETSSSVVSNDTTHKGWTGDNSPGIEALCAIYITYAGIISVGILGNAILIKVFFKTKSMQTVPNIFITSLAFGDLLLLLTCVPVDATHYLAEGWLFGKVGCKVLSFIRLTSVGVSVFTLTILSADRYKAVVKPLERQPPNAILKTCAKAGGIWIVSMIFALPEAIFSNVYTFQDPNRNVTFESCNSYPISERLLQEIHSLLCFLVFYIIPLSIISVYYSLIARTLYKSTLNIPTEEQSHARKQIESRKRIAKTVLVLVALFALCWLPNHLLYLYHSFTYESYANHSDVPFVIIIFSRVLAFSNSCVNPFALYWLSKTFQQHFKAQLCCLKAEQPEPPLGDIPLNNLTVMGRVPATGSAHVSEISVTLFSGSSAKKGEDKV
Method in brief: (§1)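 HEK293AEQ cells expressing mouse BRS-3; bioluminescence read against log molar compound concentration. EC50 taken as the inflection point of the sigmoidal curve and normalized to the EC50 of an internal standard. Values under 2 µM with standard errors are means of at least three experiments; duplicate data are reported individually.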

[3] = target: T1, Bombesin receptor subtype-3; test: Agonist activity at human BRS3 by functional assay
[4] = target: T3, Bombesin receptor subtype-3 (Mus musculus) (UniProt O54798); test: Agonist activity at mouse BRS3 by functional assay relative to control; method in brief: as §1
T3 sequence (whole entry): T2 sequence (O54798 whole entry)

[5] = Volume of distribution at steady state in Sprague-Dawley rat at 1 mg/kg, iv or 4 mg/kg, po; type: ADME, organism-based; conditions: in vivo, read-out: Vdss
Method in brief: (§2)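 Male Sprague–Dawley rats. Blood collected at various time points into lithium heparin tubes and centrifuged; plasma stored at -70 °C until analysis. Plasma extracted by protein precipitation and quantified by LC/MS/MS.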

[6] = Bioavailability in Sprague-Dawley rat at 1 mg/kg, iv or 4 mg/kg, po; type: ADME, organism-based; conditions: in vivo; method in brief: as §2
[7] = Plasma clearance in Sprague-Dawley rat at 1 mg/kg, iv or 4 mg/kg, po; type: ADME, organism-based; method in brief: as §2
[8] = Cmax in Sprague-Dawley rat at 1 mg/kg, iv or 4 mg/kg, po by LC/MS/MS; type: ADME, organism-based; conditions: in vivo; method in brief: as §2
[9] = Mean residence time in Sprague-Dawley rat at 1 mg/kg, iv or 4 mg/kg, po; type: ADME, organism-based; conditions: in vivo; method in brief: as §2
[10] = Half life in Sprague-Dawley rat at 1 mg/kg, iv or 4 mg/kg, po; type: ADME, organism-based; conditions: in vivo; method in brief: as §2
[11] = target: T1, Bombesin receptor subtype-3
[12] = target: T1, Bombesin receptor subtype-3; test: Agonist activity at human BRS3 expressed in HEK293AEQ cells using 10 uM dy-peptide by bioluminescence assay
[13] = target: Neuromedin-B receptor (Homo sapiens) (UniProt P28336)
[14] = target: Gastrin-releasing peptide receptor (Homo sapiens) (UniProt P30550)
Chain of Gastrin-releasing peptide receptor (Homo sapiens) (P30550 whole entry, looked up): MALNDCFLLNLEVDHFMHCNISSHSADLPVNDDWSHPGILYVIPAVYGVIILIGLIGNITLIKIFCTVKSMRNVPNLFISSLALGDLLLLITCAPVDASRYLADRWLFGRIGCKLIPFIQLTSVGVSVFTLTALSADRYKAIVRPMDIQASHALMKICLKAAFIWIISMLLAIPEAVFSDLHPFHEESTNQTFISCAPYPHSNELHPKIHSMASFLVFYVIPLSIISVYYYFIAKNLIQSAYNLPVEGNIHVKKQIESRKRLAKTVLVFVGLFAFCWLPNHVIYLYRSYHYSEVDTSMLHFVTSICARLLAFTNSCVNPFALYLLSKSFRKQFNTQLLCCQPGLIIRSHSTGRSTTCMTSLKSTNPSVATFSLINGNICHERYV

Chain of Neuromedin-B receptor (Homo sapiens) (P28336 whole entry, looked up): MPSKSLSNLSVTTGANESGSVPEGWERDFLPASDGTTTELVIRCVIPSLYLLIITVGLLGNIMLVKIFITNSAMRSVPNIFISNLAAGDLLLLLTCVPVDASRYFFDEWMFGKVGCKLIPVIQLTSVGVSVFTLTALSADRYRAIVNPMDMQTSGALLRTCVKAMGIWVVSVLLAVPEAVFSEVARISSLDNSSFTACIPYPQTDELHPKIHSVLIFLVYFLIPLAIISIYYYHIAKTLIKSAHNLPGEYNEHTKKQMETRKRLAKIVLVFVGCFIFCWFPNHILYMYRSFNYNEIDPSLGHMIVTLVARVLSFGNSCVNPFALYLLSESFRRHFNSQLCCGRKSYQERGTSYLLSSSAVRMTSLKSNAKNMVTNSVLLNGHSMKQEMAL

Row | Compound | IC50 [1] | EC50 [2] | EC50 [3] | Activity [4] | further results
1 | CC(C)(C)c1cccc(NS(=O)(=O)c2cnccc2N[C@@H]2C[C@H]3CC[C@@H]2C3)c1 (racemic) | 520 nM | 160 nM | 2600 nM | 102% | –
2 | CC(C)(C)NC(=O)NS(=O)(=O)c1cnccc1NC(C)(C)c1ccccc1 | 3000 nM | 4300 nM | 8100 nM | 43% | –
3 | CC(C)(C)NC(=O)NS(=O)(=O)c1cnccc1NC1CCc2ccccc21 (racemic) | 3800 nM | 1300 nM | 6800 nM | 63% | –
4 | CC(C)(C)c1cc(NS(=O)(=O)c2cnccc2N[C@@H]2C[C@H]3CC[C@@H]2C3)[nH]n1 (racemic) | 250 nM | 270 nM | 4000 nM | 113% | –
5 | O=S(=O)(Nc1nc(C2CCC2)n[nH]1)c1cnccc1NC1CC2CCC1C2 (single isomer, unassigned) [listing 1 of 2 here] | – | – | – | 88% | –
6 | CCC(C)(C)NC(=O)NS(=O)(=O)c1cnccc1NC1CC2CCC1C2 (racemic) | – | – | – | – | Vd [5]: 0.3 L/kg; bioavailability [6]: 41%; clearance [7]: 26 mL/min/kg; Cmax [8]: 2 µM; MRT [9]: 11.4 min; half-life [10]: 15 min
7 | CC(C)(C)NC(=O)NS(=O)(=O)c1cnccc1O[C@@H]1C[C@@H]2CC[C@H]1C2 | 880 nM | 320 nM | 1600 nM | 77% | –
8 | CC(C)(C)c1csc(NS(=O)(=O)c2cnccc2N[C@@H]2C[C@H]3CC[C@@H]2C3)n1 (racemic) | 2500 nM | 200 nM | 2100 nM | 81% | –
9 | CC(C)(C)NC(=N)NS(=O)(=O)c1cnccc1N[C@@H]1C[C@H]2CC[C@@H]1C2 (racemic) | 9700 nM | 7000 nM | > 10000 nM | 13% | –
10 | CC(C)(C)NC(=O)NS(=O)(=O)c1cnccc1N[C@H]1C[C@@H]2CC[C@H]1C2 | 630 nM | 110 nM | 720 nM | 93% | –
11 | CC(C)(C)NC(=O)NS(=O)(=O)c1cnccc1N[C@H]1C[C@H]2CC[C@@H]1C2 (racemic) | 230 nM | 49 nM | 160 nM | 91% | –
12 | CC(C)NC(=O)NS(=O)(=O)c1cnccc1N[C@H]1C[C@H]2CC[C@@H]1C2 (racemic) | 820 nM | 98 nM | 940 nM | 86% | –
13 | CC(C)(C)NC(=O)NS(=O)(=O)c1cnccc1O[C@@H]1C[C@H]2CC[C@@H]1C2 (racemic) | 990 nM | 320 nM | 1200 nM | 92% | –
14 | O=C(NC12CC3CC(CC(C3)C1)C2)NS(=O)(=O)c1cnccc1N[C@@H]1C[C@H]2CC[C@@H]1C2 (mixture of isomers) | 310 nM | 39 nM | 220 nM | 55% | –
15 | CC(C)NC(=O)NS(=O)(=O)c1cnccc1NC1CC2CCC1C2 (centres undefined) | – | – | – | – | IC50 [11]: 600 nM; EC50 [12]: 220 nM
16 | CC(C)(C)CC(C)(C)NC(=O)NS(=O)(=O)c1cnccc1N[C@@H]1C[C@H]2CC[C@@H]1C2 (racemic) | 530 nM | 100 nM | 350 nM | 102% | –
17 | CC(C)(C)NC(=O)NS(=O)(=O)c1cnccc1N[C@@H]1C[C@H]2CC[C@]1(C)C2(C)C | 660 nM | 90 nM | 1700 nM | 88% | –
18 | CN(C(=O)NC(C)(C)C)S(=O)(=O)c1cnccc1N[C@@H]1C[C@H]2CC[C@@H]1C2 (racemic) | 6700 nM | 6500 nM | 8300 nM | 49% | –
19 | CC(C)(C)NC(=O)NS(=O)(=O)c1ccccc1N[C@@H]1C[C@H]2CC[C@@H]1C2 (racemic) | 6200 nM | 340 nM | 6400 nM | 91% | –
20 | O=S(=O)(Nc1nc(C2CCC2)n[nH]1)c1cnccc1NC1CC2CCC1C2 (single isomer, unassigned) [listing 2 of 2 here] | 310 nM | 190 nM | 1700 nM | – | –
21 | CCC(C)(C)NC(=O)NS(=O)(=O)c1cnccc1N[C@@H]1C[C@H]2CC[C@@H]1C2 (racemic) | 75 nM | 13 nM | 51 nM | 108% | –

Row | Compound | IC50 [1] | EC50 [2] | EC50 [3] | Activity [4] | further results
22 | O=S(=O)(Nc1nnc(C2CCC2)[nH]1)c1cnccc1N[C@@H]1C[C@H]2CC[C@@H]1C2 (racemic) | 290 nM | 170 nM | 1200 nM | – | –
23 | CC(C)(C)NC(=O)NS(=O)(=O)c1cnccc1N[C@@H]1C[C@H]2CC[C@@H]1C2 (racemic) [listing 1 of 2 here] | – | – | – | 101% | –
24 | CC(C)(C)NC(=O)NS(=O)(=O)c1cnccc1N[C@H]1CN2CCC1CC2 | > 10000 nM | > 10000 nM | > 10000 nM | 0% | –
25 | CC(C)(C)NC(=O)NS(=O)(=O)c1cnccc1N[C@H]1C[C@H]2CC[C@]1(C)C2(C)C | 300 nM | 33 nM | 450 nM | 82% | –
26 | CC(C)(C)NC(=O)NS(=O)(=O)c1cnccc1N[C@@H]1C[C@H]2CC[C@@H]1C2 [listing 1 of 2 here] | – | – | – | 100% | –
27 | CC(C)(C)NC(=O)NS(=O)(=O)c1cnccc1NC1CCCCC1 | 400 nM | 260 nM | 450 nM | 90% | –
28 | O=S(=O)(Nc1nc(C2CCC2)n[nH]1)c1cnccc1NC1CC2CCC1C2 (single isomer, unassigned; faster eluting) [listing 1 of 2 here] | 68 nM | 51 nM | 380 nM | – | –
29 | CC(C)(C)NC(=O)NS(=O)(=O)c1cnccc1N[C@@H]1C[C@H]2CC[C@@H]1C2 [listing 2 of 2 here] | 68 nM | 21 nM | 55 nM | – | –
30 | CC(C)(C)NC(=O)NS(=O)(=O)c1cnccc1N[C@@H]1C[C@H]2CC[C@@H]1C2 (racemic) [listing 2 of 2 here] | 100 nM | 28 nM | 81 nM | – | –
31 | CC(C)(C)NC(=O)NS(=O)(=O)c1cnccc1NC1CC2CCC1C2 (racemic) | – | – | – | – | Vd [5]: 0.57 L/kg; bioavailability [6]: 100%; clearance [7]: 14 mL/min/kg; Cmax [8]: 7 µM; MRT [9]: 39.6 min; half-life [10]: 288 min
32 | O=S(=O)(Nc1nc(C2CCC2)n[nH]1)c1cnccc1NC1CC2CCC1C2 (single isomer, unassigned; faster eluting) [listing 2 of 2 here] | – | – | – | 87% | –
33 | CC(C)(C)OC(=O)NS(=O)(=O)c1cnccc1N[C@@H]1C[C@H]2CC[C@@H]1C2 (racemic) | > 10000 nM | 590 nM | 8200 nM | 89% | –
34 | CC(C)(C)NC(=O)NS(=O)(=O)c1cnccc1NC1CC2CCC1C2 (centres undefined) | – | – | – | – | EC50 [13]: > 10000 nM; EC50 [14]: > 10000 nM
35 | CN(C(=O)NS(=O)(=O)c1cnccc1N[C@@H]1C[C@H]2CC[C@@H]1C2)C(C)(C)C (racemic) | 650 nM | 180 nM | 640 nM | 96% | –
36 | CC(C)c1n[nH]c(NS(=O)(=O)c2cnccc2N[C@@H]2C[C@H]3CC[C@@H]2C3)n1 (racemic) | 770 nM | 410 nM | 4000 nM | 72% | –
37 | CC(C)(C)CC(=O)NS(=O)(=O)c1cnccc1N[C@@H]1C[C@H]2CC[C@@H]1C2 (racemic) | > 10000 nM | 4900 nM | 8300 nM | 61% | –
38 | O=S(=O)(Nc1nc(C2CCC2)n[nH]1)c1cnccc1N[C@@H]1C[C@H]2CC[C@@H]1C2 (racemic) | – | – | – | 84% | –
39 | CC(C)NC(=O)NS(=O)(=O)c1cnccc1N[C@@H]1C[C@H]2CC[C@@H]1C2 (racemic) | 510 nM | 86 nM | 440 nM | 88% | –
40 | CC(C)(C)NC(=O)NS(=O)(=O)c1cnccc1NN1CCCC1 | > 10000 nM | > 10000 nM | > 10000 nM | 5% | –
41 | CC(C)(C)NC(=O)NS(=O)(=O)c1cnccc1NCc1ccccc1 | > 10000 nM | 6900 nM | 7500 nM | 20% | –
